One experiment concerns Murine T-cell line. Kind of experiment: Immunomodulatory activity in Kunming mouse T cells assessed as inhibition of ConA-induced cell proliferation at 40 uM after 48 hrs by MTT assay. It is filed as functional, cell-based. The method in brief: (§1)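 Splenocytes came from three male KM mice (25 g), seeded at 5 × 10^5 cells/well. Stimulation was 5 μg/mL ConA (T cells) or 10 μg/mL LPS (B cells), with compounds in DMSO at final 40 μM. After 48 h culture, MTT was read at 570 nm. Stimulated and unstimulated controls set baseline proliferation.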
(In general: Tetrazolium dyes change colour on reduction, which living cells bring about.)

The subject of a further experiment is Staphylococcus aureus. Kind of experiment: Antimicrobial activity against Staphylococcus aureus by agar well diffusion method. It is filed as functional, organism-based. The method in brief: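 Agar-well diffusion against S. aureus (Gram-positive) and a Gram-negative organism the paper calls C. bacillus. Cefotaxime sodium and tetracycline served as positive controls, with solvent DMSO as the negative control.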

In another experiment the test system is Escherichia coli. The experiment is described as follows: Antimicrobial activity against Escherichia coli by agar well diffusion method. (In agar diffusion tests the substance spreads into inoculated agar from a disc or well.)
The next experiment relates to B-cell line. Kind of experiment: Immunomodulatory activity in Kunming mouse B cells assessed as inhibition of LPS-induced cell proliferation at 40 uM after 48 hrs by MTT assay. It is filed as functional, cell-based. The procedure, abridged:
as §1

Another experiment deals with MCF7. Kind of experiment: Antiproliferative activity against human MCF7 cells after 48 hrs by MTT assay. It is filed as functional, cell-based. The settings on record: MCF7, 48 h. The procedure, abridged: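 Cells were grown in RPMI 1640 with 10% FBS, penicillin and streptomycin at 37 °C in 5% CO2 and seeded at 5000 cells/well. Compounds (50, 25, 12.5, 6.25, 3.12, 1.56 μM; final DMSO 0.5%) were added 24 h later and incubated 48 h. MTT was added for 4 h, cells lysed in SDS/isopropanol/HCl, and A570 read. Runs were triplicate, with doxorubicin as positive control. IC50 came from means ± SEM.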

Activity calls are given as the source filed them. The calls are words filed in the database; no cut-off is given here.

As to `C/C1=C\[C@@H](C)C/C=C/[C@H]2[C@H](O)[C@@]3(C)O[C@@]4(CC(=O)c5ccccc5N)NC(=O)[C@]2(C(=O)CC[C@H](O)C1=O)[C@H]4[C@@H]3C`, the inhibition entry with Murine T-cell line is “Active”. Also, the result with Staphylococcus aureus and in the experiment with Escherichia coli was inactive.
Regarding `C/C1=C\[C@@H](C)C/C=C/[C@H]2[C@@H]3O[C@]3(C)[C@@H](C)[C@H]3[C@H](C(O)c4c[nH]c5ccccc45)NC(=O)[C@]32C(=O)CC[C@H](O)C1=O` (stereo in doubt; 6), the inhibition entry with Murine T-cell line and in the experiment on B-cell line was “Active” in each case. The outcome with Staphylococcus aureus and in the experiment on Escherichia coli was inactive.
As for `C=C1[C@@H](C)[C@H]2[C@H](C(OC)c3c[nH]c4ccccc34)NC(=O)[C@]23C(=O)CC[C@H](O)C(=O)/C(C)=C/[C@@H](C)C/C=C/[C@H]3[C@@H]1O` (stereo in doubt; 8) [listing 1 of 2 here], the inhibition entry with Murine T-cell line and with B-cell line was “Active” in each case. Moreover, the result in the experiment with Staphylococcus aureus and in the experiment on Escherichia coli was inactive.
The IC50 is the midpoint of a concentration-inhibition curve. A lower IC50 goes with greater potency. Turning to `C/C1=C\[C@@H](C)C/C=C/[C@H]2[C@H](O)[C@@]3(C)O[C@@]4(CC56OC5Nc5ccccc56)NC(=O)[C@]2(C(=O)CC[C@H](O)C1=O)[C@H]4[C@@H]3C` (stereo in doubt; 11) [listing 1 of 2 here], inhibition in the experiment on MCF7 was half-maximal at 27.9 µM (IC50).
For `COC(c1c[nH]c2ccccc12)[C@@H]1NC(=O)[C@@]23C(=O)CC[C@H](O)C(=O)/C(C)=C/[C@@H](C)C/C=C/[C@H]2[C@H](O)C(C)=C(C)[C@@H]13` (stereo in doubt; 10), in the experiment with B-cell line, the inhibition entry is “Active”. The result in the experiment with Staphylococcus aureus and in the experiment on Escherichia coli was inactive.
Take `C/C1=C\[C@@H](C)C/C=C/[C@H]2[C@H](O)[C@@]3(C)O[C@@]4(CC56OC5Nc5ccccc56)NC(=O)[C@]2(C(=O)CC[C@H](O)C1=O)[C@H]4[C@@H]3C` (stereo in doubt; 11) [listing 2 of 2 here]: the result with Staphylococcus aureus and in the experiment with Escherichia coli was inactive.
Consider `C/C1=C\[C@H]2C=C(CO)[C@@H](C)[C@H]3[C@H](CC(C)C)NC(=O)[C@]32C(=O)CC[C@H](O)C(=O)CC1`, for which the inhibition result in the experiment with Murine T-cell line is “Active”. In addition, the outcome in the experiment on Staphylococcus aureus and in the experiment with Escherichia coli was inactive.
As for `C/C1=C\[C@@H](C)C/C=C/[C@H]2[C@@H]3O[C@]3(C)[C@@H](C)[C@H]3[C@H](C(O)c4c[nH]c5ccccc45)NC(=O)[C@]32C(=O)CC[C@H](O)C1=O` (stereo in doubt; 5), in the experiment with Murine T-cell line, the inhibition entry was “Active”. Also, the outcome in the experiment with Staphylococcus aureus and in the experiment with Escherichia coli was inactive.
For the compound `C=C1[C@@H](C)[C@H]2[C@H](C(OC)c3c[nH]c4ccccc34)NC(=O)[C@]23C(=O)CC[C@H](O)C(=O)/C(C)=C/[C@@H](C)C/C=C/[C@H]3[C@@H]1O` (stereo in doubt; 8) [listing 2 of 2 here], it took 20.7 µM to reach half-maximal inhibition with MCF7 (IC50).
As for `C/C1=C\[C@H]2C=C(CO)[C@@H](C)[C@H]3[C@H](CC(C)C)NC(=O)[C@]32C(=O)CC[C@@H](O)C(=O)CC1`, the inhibition entry in the experiment on Murine T-cell line was “Active”. Moreover, the outcome with Staphylococcus aureus and with Escherichia coli was inactive.
Turning to `C/C1=C\[C@H]2C=C(CO)[C@@H](C)[C@H]3[C@H](CC(C)C)NC(=O)[C@]32C(=O)CCC(=O)[C@@H](O)CC1`, in the experiment with Murine T-cell line, the inhibition entry is “Active”. The outcome in the experiment with Staphylococcus aureus and in the experiment on Escherichia coli was inactive.
Take `C/C1=C\[C@H]2C=C(CO)[C@@H](C)[C@H]3[C@H](CC(C)C)NC(=O)[C@]32C(=O)CCC(=O)[C@H](O)CC1`: the inhibition result in the experiment with B-cell line is “Active”. Also, the result in the experiment on Staphylococcus aureus and in the experiment with Escherichia coli was inactive.
Turning to `C=C1[C@@H](C)[C@H]2[C@H](C(OC)c3c[nH]c4ccccc34)NC(=O)[C@]23C(=O)CC[C@H](O)C(=O)/C(C)=C/[C@@H](C)C/C=C/[C@H]3[C@@H]1O` (stereo in doubt; 7), the inhibition result in the experiment with Murine T-cell line and with B-cell line was “Active” in each case. In addition, the result in the experiment on Staphylococcus aureus and in the experiment with Escherichia coli was inactive.
With `COC(c1c[nH]c2ccccc12)[C@@H]1NC(=O)[C@@]23C(=O)CC[C@H](O)C(=O)/C(C)=C/[C@@H](C)C/C=C/[C@H]2[C@H](O)C(C)=C(C)[C@@H]13` (stereo in doubt; 9), the inhibition entry in the experiment with Murine T-cell line and in the experiment with B-cell line was “Active” in each case. Besides, the result in the experiment with Staphylococcus aureus and in the experiment on Escherichia coli was inactive.
With `C/C1=C\[C@@H](C)C/C=C/[C@H]2[C@H](O)[C@@]3(C)O[C@@]4(CC56OC5Nc5ccccc56)NC(=O)[C@]2(C(=O)CC[C@H](O)C1=O)[C@H]4[C@@H]3C` (stereo in doubt; 12), the inhibition entry with Murine T-cell line is “Active”. Besides, the outcome with Staphylococcus aureus and in the experiment with Escherichia coli was inactive.

Source of the values: ChEMBL document CHEMBL4145639, “Cytochalasans Produced by the Coculture of Aspergillus flavipes and Chaetomium globosum” (J Nat Prod, 2018).
